# Results reported in ChEMBL document CHEMBL3045051 (Med Chem Res, 2011).
# Calls of active or inactive are those of the source. The rule behind the calls is not given here.
# Legend:
# [1] = tested on: Human alphaherpesvirus 1; experiment: Antiviral activity against […] 1 KOS infected in human HEL cells assessed as inhibition of virus-induced cytopathicity; type: functional, organism-based
# How it was run: (§1)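 Confluent monolayers (feline kidney Crandell, Vero, HEL or HeLa, as named for each virus) were infected with 100 CCID50 of virus and allowed to adsorb for 1 h. Unbound virus was then removed, and cultures were incubated with test compound in serial dilutions (200, 40, 8 … µM). Cytopathicity was scored once untreated infected controls reached complete cytopathic effect.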
# [2] = tested on: Feline coronavirus; experiment: Antiviral activity against Feline coronavirus infected feline kidney crandell cells assessed as inhibition of virus-induced cytopathicity; type: functional, organism-based; how it was run: as §1
# [3] = tested on: Coxsackievirus B4; experiment: Antiviral activity against Human coxsackievirus B4 infected human HeLa cells assessed as inhibition of virus-induced cytopathicity; type: functional, organism-based; how it was run: as §1
# [4] = Antioxidant activity assessed as inhibition of AAPH-induced lipid peroxidation at 1 X 10^-5 M; type: functional
# [5] = tested on: Radical scavenging activity; experiment: Antioxidant activity assessed as DPPH radical scavenging activity at 1 X 10^-4 M after 60 min; type: functional
# How it was run: (§2)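 Test compound was mixed with DPPH (0.05 and 0.1 mM) in ethanol. Absorbance at 517 nm was read after 20 and 60 min and compared with the NDGA standard, with ethanol as control. Each experiment was run at least in triplicate, and the SD of absorbance was <10% of the mean.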
# [6] = tested on: Coxsackievirus B4; experiment: Antiviral activity against Human coxsackievirus B4 infected VERO cells assessed as inhibition of virus-induced cytopathicity; type: functional, organism-based; how it was run: as §1
# [7] = tested on: Respiratory syncytial virus; experiment: Antiviral activity against Respiratory syncytial virus infected human HeLa cells assessed as inhibition of virus-induced cytopathicity; type: functional, organism-based; how it was run: as §1
# [8] = tested on: Sindbis virus; experiment: Antiviral activity against Sindbis virus infected Hela cells assessed as inhibition of virus-induced cytopathicity; type: functional, organism-based
# [9] = tested on: Radical scavenging activity; experiment: Antioxidant activity assessed as DPPH radical scavenging activity at 5 X 10^-5 M after 60 min; type: functional; how it was run: as §2
# [10] = tested on: Influenza A virus; experiment: Antiviral activity against Unidentified Influenza A virus (H1N2) infected MDCK cells assessed as inhibition of virus-induced cytopathicity; type: functional, organism-based
# [11] = tested on: Vesicular stomatitis virus; experiment: Antiviral activity against Vesicular stomatitis virus infected HEL cells assessed as inhibition of virus-induced cytopathicity; type: functional, organism-based
# [12] = target: T1, Seed linoleate 13S-lipoxygenase-1 (Glycine max, UniProt P08170); experiment: Inhibition of Glycine max (soybean) lipoxygenase using sodium linoleate as substrate
# T1 sequence (P08170 whole entry): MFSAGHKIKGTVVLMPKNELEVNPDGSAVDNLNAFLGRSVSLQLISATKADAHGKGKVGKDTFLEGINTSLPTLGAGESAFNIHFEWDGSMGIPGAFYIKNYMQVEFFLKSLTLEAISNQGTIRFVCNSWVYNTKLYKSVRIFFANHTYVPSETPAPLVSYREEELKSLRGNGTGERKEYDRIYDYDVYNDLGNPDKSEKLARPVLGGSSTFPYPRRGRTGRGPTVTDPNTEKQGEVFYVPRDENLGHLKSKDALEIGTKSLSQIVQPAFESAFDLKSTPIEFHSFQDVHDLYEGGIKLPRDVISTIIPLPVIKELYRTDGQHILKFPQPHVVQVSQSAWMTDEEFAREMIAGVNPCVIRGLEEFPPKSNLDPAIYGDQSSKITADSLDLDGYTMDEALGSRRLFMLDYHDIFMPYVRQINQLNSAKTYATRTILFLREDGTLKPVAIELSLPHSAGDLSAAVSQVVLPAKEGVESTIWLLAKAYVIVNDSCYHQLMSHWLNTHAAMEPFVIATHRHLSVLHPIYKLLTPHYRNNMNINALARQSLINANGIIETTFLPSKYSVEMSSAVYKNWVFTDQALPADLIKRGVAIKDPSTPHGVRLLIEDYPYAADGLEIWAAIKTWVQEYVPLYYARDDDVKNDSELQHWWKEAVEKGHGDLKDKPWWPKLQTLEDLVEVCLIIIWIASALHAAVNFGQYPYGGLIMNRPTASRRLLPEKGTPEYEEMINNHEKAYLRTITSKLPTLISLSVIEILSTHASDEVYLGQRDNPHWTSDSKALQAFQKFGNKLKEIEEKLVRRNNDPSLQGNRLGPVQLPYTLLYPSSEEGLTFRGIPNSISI
# [13] = tested on: Human alphaherpesvirus 2; experiment: Antiviral activity against Human herpesvirus 2 strain G infected human HEL cells assessed as inhibition of virus-induced cytopathicity; type: functional, organism-based; how it was run: as §1
# [14] = tested on: Vesicular stomatitis virus; experiment: Antiviral activity against Vesicular stomatitis virus infected Hela cells assessed as inhibition of virus-induced cytopathicity; type: functional, organism-based
# [15] = tested on: Mammalian orthoreovirus 1; experiment: Antiviral activity against Mammalian orthoreovirus 1 infected VERO cells assessed as inhibition of virus-induced cytopathicity; type: functional, organism-based; how it was run: as §1
# [16] = tested on: Vaccinia virus; experiment: Antiviral activity against Vaccinia virus infected human HEL cells assessed as inhibition of virus-induced cytopathicity; type: functional, organism-based; details: Orthopoxvirus vaccinia
# [17] = tested on: Punta Toro virus; experiment: Antiviral activity against Punta Toro virus infected Hela cells assessed as inhibition of virus-induced cytopathicity; type: functional, organism-based
# [18] = Antioxidant activity assessed as inhibition of AAPH-induced lipid peroxidation at 1 X 10^-4 M; type: functional
# [19] = target: T2, Seed linoleate 13S-lipoxygenase-1 (Glycine max) (UniProt P08170); experiment: Inhibition of Glycine max (soybean) lipoxygenase using sodium linoleate as substrate at 1 X 10^-4
# T2 sequence (whole entry): T1 sequence (P08170 whole entry)
# [20] = tested on: Radical scavenging activity; experiment: Antioxidant activity assessed as DPPH radical scavenging activity at 5 X 10^-5 M after 20 min; type: functional; how it was run: as §2
# [21] = tested on: Human respirovirus 3; experiment: Antiviral activity against Human parainfluenza virus 3 infected Vero cells assessed as inhibition of virus-induced cytopathicity; type: functional, organism-based; how it was run: as §1
# [22] = tested on: Radical scavenging activity; experiment: Antioxidant activity assessed as DPPH radical scavenging activity at 1 X 10^-4 M after 20 min; type: functional; how it was run: as §2
Structure (SMILES),Activity [1],Activity [2],Activity [3],inhibition [4],inhibition [5] [%],Activity [6],Activity [7],Activity [8],inhibition [9] [%],Activity [10],Activity ([10]; H1N1),Activity [11],IC50 [12] [µM],Activity [13],Activity [14],Activity [15],Activity [16],inhibition [20] [%],Activity [21],inhibition [22],also measured
CC(C(=O)NC1CCCC1)c1cccc(C(OC(=O)NC2CCCC2)c2ccccc2)c1 (configuration not stated),inactive,inactive,inactive,inactive,2.3,inactive,inactive,inactive,2.8,inactive,inactive,inactive,86,inactive,inactive,inactive,inactive,3.2,inactive,inactive,Activity [17]: inactive; inhibition [18]: 95.2%; inhibition [19]: 69.6%
CC(C(=O)NCC1CCCCC1)c1cccc(C(OC(=O)NCC2CCCCC2)c2ccccc2)c1 (configuration not stated),inactive,inactive,inactive,1.4%,5.2,inactive,inactive,inactive,3.1,inactive,inactive,inactive,95,inactive,inactive,inactive,inactive,1.7,inactive,1.6%,Activity [17]: inactive; inhibition [18]: 99.5%; inhibition [19]: 56.6%
CC(C(=O)NCc1ccccc1)c1cccc(C(OC(=O)NCc2ccccc2)c2ccccc2)c1 (configuration not stated),inactive,inactive,inactive,inactive,2.4,inactive,inactive,,5.3,inactive,inactive,inactive,32,inactive,,inactive,inactive,4.2,inactive,inactive,EC50 [8]: 11 µM; EC50 [14]: 3000 nM; EC50 [17]: 11 µM; inhibition [18]: 98.4%; inhibition [19]: 83.8%
CC(C(=O)n1nnc2ccccc21)c1cccc(C(OC(=O)n2nnc3ccccc32)c2ccccc2)c1 (configuration not stated),inactive,inactive,inactive,15%,5.4,inactive,inactive,inactive,3.7,inactive,inactive,inactive,21,inactive,inactive,inactive,inactive,2.9,inactive,2.5%,Activity [17]: inactive; inhibition [18]: 98%; inhibition [19]: 95%
CC(C(=O)O)c1cccc(C(=O)c2ccccc2)c1 (configuration not stated) [KETOPROFEN],inactive,inactive,inactive,,7.2,inactive,inactive,inactive,3.1,inactive,inactive,inactive,130,inactive,inactive,inactive,inactive,6.4,inactive,8.1%,Activity [17]: inactive
